Series [1] deals with T1, Steroid 17-alpha-hydroxylase/17,20 lyase (Homo sapiens, UniProt P05093).
T1 sequence (P05093 whole entry): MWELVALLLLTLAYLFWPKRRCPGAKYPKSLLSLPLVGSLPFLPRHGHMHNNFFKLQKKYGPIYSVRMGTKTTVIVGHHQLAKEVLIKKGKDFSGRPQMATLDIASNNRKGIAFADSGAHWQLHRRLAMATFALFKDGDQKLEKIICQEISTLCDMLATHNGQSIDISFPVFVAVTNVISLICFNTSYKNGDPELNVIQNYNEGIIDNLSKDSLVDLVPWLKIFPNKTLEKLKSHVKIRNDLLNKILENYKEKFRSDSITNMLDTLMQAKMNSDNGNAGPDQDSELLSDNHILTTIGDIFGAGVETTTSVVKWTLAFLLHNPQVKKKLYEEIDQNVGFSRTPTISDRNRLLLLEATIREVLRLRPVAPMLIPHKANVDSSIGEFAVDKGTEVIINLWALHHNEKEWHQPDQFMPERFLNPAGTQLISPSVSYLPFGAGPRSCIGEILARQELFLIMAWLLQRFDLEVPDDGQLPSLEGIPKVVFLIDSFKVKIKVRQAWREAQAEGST
The series is described as follows: Inhibition of CYP17. In a few lines:
(§1)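 Enzyme source: 50,000g sediment from homogenized E. coli coexpressing human CYP17 and cytochrome P450 reductase. Substrate progesterone (25 µM as printed), NADPH cofactor.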

In series [2] the target is CYP3A4 (Homo sapiens, UniProt P08684). Kind of series: Inhibition of hepatic CYP3A4 expressed in insect microsomes at 1 uM. It counts as ADME, Microsome. In a few lines:
(§2)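 Recombinant human enzymes from baculovirus-infected insect cell microsomes, run per supplier protocol. Test concentration 1 µM; values are means of at least three independent tests, standard deviations under 5%.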

The target of series [3] is T2, CYP1A2 (Homo sapiens, UniProt P05177).
T2 sequence (P05177 whole entry): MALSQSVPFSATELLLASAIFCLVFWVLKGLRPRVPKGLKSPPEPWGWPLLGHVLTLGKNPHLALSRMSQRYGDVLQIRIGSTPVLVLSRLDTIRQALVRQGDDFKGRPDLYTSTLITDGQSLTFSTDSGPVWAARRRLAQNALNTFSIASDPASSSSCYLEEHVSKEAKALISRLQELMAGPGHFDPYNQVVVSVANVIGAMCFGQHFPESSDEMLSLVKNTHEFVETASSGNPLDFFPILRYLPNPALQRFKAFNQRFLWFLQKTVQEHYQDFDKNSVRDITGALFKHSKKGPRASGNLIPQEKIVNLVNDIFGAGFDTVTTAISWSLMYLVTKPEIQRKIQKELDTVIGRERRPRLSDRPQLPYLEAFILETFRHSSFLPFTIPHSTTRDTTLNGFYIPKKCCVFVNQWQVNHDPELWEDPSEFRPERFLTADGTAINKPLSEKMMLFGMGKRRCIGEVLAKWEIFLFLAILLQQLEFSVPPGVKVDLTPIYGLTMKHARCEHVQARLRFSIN
The series is described as follows: Inhibition of hepatic CYP1A2 expressed in insect microsomes at 1 uM. In kind it is ADME, Microsome. The method in brief:
as §2

Series [4] has as its target T1, Steroid 17-alpha-hydroxylase/17,20 lyase. Kind of series: Inhibition of human CYP17 expressed in Escherichia coli coexpressed with cytochrome P450 reductase. The method in brief: as §1
Series [5] deals with Rattus norvegicus. The series is described as follows: Reduction in plasma testosterone level in Wistar rat at 50 mg/kg, po after 24 hrs. It counts as functional. Also on record: Activity: scale not given: the % may be the effect or the level left.
For series [6], the target named is T3, CYP2B6 (Homo sapiens, UniProt P20813).
T3 sequence (P20813 whole entry): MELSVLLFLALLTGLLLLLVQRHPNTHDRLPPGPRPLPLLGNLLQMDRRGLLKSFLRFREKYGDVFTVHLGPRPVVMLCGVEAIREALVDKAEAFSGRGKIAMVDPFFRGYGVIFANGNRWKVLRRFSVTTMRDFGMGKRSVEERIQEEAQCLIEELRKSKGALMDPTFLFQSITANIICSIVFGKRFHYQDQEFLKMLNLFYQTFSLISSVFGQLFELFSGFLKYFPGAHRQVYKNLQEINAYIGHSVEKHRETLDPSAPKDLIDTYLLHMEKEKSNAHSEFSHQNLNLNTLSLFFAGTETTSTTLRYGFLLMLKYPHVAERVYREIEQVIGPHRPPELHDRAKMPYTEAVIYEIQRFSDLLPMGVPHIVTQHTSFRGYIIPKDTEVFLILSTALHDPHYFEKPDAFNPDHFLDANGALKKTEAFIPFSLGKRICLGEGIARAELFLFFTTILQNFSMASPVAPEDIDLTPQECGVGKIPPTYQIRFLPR
Kind of series: Inhibition of hepatic CYP2B6 expressed in insect microsomes at 1 uM. It counts as ADME, Microsome. In a few lines:
as §2

In series [7] the test system is Rattus norvegicus. The series is described as follows: Intrinsic clearance in Wistar rat at 50 mg/kg, po. In kind it is ADME, organism-based. The settings on record: in vivo. Also on record: dose 50 mg/kg, route oral. In a few lines:
(§3)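 Male Wistar rats dosed orally at 50 mg/kg, or as acetate at 56 mg/kg (equivalent to 50 mg/kg parent). Plasma drug levels by LC–MS; non-compartmental analysis on mean plasma concentration–time data, values below detection limit set to zero. AUC, Cmax, tmax, terminal t1/2 and intrinsic hepatic clearance derived.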

Series [8] has as its system Rattus norvegicus. Kind of series: Reduction in plasma testosterone level in Wistar rat at 50 mg/kg, po after 4 hrs. Also on record: scale not given: the % may be the effect or the level left. In kind it is functional.
Series [9] is described as follows: Cmax in Wistar rat at 50 mg/kg, po. It counts as ADME, organism-based. Also noted: dose 50 mg/kg, route oral. The settings on record: in vivo. The method in brief:
as §3

For series [10], the target named is T4, CYP11B1 (Homo sapiens, UniProt P15538).
T4 sequence (P15538 whole entry): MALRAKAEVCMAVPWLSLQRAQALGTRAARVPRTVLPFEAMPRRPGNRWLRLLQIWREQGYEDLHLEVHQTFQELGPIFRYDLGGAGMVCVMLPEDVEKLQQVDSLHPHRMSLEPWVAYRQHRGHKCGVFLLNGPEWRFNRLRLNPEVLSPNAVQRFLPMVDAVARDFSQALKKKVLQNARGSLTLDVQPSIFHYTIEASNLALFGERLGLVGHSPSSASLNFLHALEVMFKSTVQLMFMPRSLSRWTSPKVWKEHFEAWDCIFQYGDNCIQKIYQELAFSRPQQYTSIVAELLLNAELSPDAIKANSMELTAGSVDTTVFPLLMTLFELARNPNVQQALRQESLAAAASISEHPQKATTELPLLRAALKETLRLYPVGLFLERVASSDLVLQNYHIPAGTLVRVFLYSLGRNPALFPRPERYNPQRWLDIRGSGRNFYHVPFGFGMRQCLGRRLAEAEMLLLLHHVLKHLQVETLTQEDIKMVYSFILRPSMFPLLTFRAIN
The series is described as follows: Inhibition of human CYP11B1 at 0.2 uM using [4-14C]-11-dexycorticosterone as a substrate. The settings on record: probe [4-14C]-11-dexycorticosterone. In a few lines: (§4)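 V79MZh cells expressing human CYP11B1 or CYP11B2, incubated with [4-14C]-11-deoxycorticosterone as substrate; inhibitors tested at 0.2 µM.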

Series [11] addresses T5, CYP11B2 (Homo sapiens, UniProt P19099).
T5 sequence (P19099 whole entry): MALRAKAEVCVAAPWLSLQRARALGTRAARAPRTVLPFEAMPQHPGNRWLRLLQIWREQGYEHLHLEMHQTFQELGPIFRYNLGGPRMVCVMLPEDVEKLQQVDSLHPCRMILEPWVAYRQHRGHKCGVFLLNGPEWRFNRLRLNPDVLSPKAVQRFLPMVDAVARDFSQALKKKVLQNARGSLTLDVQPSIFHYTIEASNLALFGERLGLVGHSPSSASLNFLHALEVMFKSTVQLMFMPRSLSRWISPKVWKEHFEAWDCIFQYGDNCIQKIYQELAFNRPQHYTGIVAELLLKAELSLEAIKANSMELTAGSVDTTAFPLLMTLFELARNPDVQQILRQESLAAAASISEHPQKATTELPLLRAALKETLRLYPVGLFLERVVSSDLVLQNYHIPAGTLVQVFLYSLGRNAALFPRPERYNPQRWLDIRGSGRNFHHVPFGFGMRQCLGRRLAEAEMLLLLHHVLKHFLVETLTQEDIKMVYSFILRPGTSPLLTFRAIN
The series is described as follows: Inhibition of human CYP11B2 at 0.2 uM using [4-14C]-11-dexycorticosterone as a substrate. To be noted: probe [4-14C]-11-dexycorticosterone. The method in brief:
as §4

Series [12] concerns Rattus norvegicus. The series is described as follows: Reduction in plasma testosterone level in Wistar rat at 50 mg/kg, po after 1 hr. Also on record: scale not given: the % may be the effect or the level left. It counts as functional.
Series [13] can be described thus: AUC (0 to infinity) in Wistar rat at 50 mg/kg, po. In kind it is ADME, organism-based. Also noted: time infinity, dose 50 mg/kg, route oral. The settings on record: plasma. In a few lines:
as §3

Series [14] can be described thus: Terminal half life in Wistar rat at 50 mg/kg, po. In kind it is ADME, organism-based. Also noted: dose 50 mg/kg, route oral. To be noted: in vivo. The method in brief:
as §3

Series [15] addresses CYP2D6 (Homo sapiens, UniProt P10635). Kind of series: Inhibition of hepatic CYP2D6 expressed in insect microsomes at 1 uM. It counts as ADME, Microsome. In a few lines: as §2
Series [16] in a line: Tmax in Wistar rat at 50 mg/kg, po. It counts as ADME, organism-based. Also noted: dose 50 mg/kg, route oral. The settings on record: in vivo. The method in brief: as §3
Series [17] deals with Rattus norvegicus. The series is described as follows: Reduction in plasma testosterone level in Wistar rat at 50 mg/kg, po after 2 hrs. It counts as functional. Also noted: scale not given: the % may be the effect or the level left.
Series [18] has as its system Rattus norvegicus. Kind of series: Reduction in plasma testosterone level in Wistar rat at 50 mg/kg, po after 6 hrs. It counts as functional. Also on record: scale not given: the % may be the effect or the level left.
For series [19], the system named is Rattus norvegicus. The series is described as follows: Reduction in plasma testosterone level in Wistar rat at 50 mg/kg, po after 8 hrs. Also noted: scale not given: the % may be the effect or the level left. In kind it is functional.
In series [20] the test system is Rattus norvegicus. Kind of series: Intrinsic clearance in Wistar rat at 56 mg/kg, po. It counts as ADME, organism-based. Also on record: dose 56 mg/kg, route oral. To be noted: in vivo. The method in brief: as §3

CYP3A4, sequence (P08684 whole entry): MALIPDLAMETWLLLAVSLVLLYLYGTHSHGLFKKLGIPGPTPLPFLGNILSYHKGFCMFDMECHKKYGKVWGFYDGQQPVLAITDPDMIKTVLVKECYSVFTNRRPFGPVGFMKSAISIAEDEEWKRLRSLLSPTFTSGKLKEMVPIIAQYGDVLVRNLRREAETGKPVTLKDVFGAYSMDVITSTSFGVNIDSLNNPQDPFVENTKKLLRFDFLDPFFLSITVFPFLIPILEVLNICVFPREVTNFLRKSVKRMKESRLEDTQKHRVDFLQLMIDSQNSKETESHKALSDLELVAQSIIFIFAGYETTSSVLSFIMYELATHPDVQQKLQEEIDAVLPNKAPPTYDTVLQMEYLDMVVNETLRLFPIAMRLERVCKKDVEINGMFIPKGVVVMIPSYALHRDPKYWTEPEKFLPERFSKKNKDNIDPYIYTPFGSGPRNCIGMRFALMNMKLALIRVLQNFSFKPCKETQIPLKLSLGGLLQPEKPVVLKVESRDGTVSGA
CYP2D6, sequence (P10635 whole entry): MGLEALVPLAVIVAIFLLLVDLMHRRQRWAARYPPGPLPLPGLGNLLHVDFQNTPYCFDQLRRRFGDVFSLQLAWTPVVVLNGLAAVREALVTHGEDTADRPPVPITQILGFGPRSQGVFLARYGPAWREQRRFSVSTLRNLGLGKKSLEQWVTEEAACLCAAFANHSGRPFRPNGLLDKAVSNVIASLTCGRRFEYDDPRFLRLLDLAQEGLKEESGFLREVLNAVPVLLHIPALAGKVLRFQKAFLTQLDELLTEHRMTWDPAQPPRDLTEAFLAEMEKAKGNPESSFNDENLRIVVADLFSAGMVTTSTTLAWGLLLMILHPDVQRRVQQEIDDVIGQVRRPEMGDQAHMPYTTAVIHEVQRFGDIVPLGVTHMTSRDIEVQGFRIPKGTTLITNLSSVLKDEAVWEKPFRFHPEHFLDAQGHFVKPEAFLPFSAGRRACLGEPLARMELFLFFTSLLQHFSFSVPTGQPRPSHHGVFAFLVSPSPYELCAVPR

One may read the IC50 as the concentration at which inhibition is half-maximal. A word on the inhibition: it is the change of the read-out against control, counted positive when it falls. For `CC(c1ccc2c(c1)Cc1ccccc1-2)n1ccnc1` (centres undefined), the values for the IC50 in series [1] and in series [4] were 4 nM and 112 nM, respectively. Further, the inhibition at 1 µM in series [2] was 89%; in series [3] it was 98%.
One may read the Cmax as the peak of the concentration-time curve. For orientation: AUC(0-inf) means total exposure, with the tail of the curve extrapolated. Broadly, the half-life is the time needed for the level to fall by half in the phase considered. One may read the Tmax as the time from dosing to the highest level. Regarding `CCC(c1ccc(-c2ccc(F)cc2)cc1)n1ccnc1` (centres undefined), the Activity came out at 36.7% in series [5]; 13.9% in [8]; 16.5% in [12]; 11.7% in series [17]; 13.9% in [18]; 13.4% in series [19]. The inhibition at 1 µM in series [6] worked out at 46%; in [2], 88%; in [15] it was 54%; in [3], 97%. The compound further registered a CL in series [7] of 12 mL/min/kg. The Cmax in series [9] is 3290 ng/mL. Also, the inhibition at 0.2 µM in series [10] and in [11] was 66% in each case. This compound returned an AUC(0-inf) in series [13] of 70700 ng·h/mL. Further, the half-life in [14] is 10 h. The time to peak (Tmax) in series [16] is 6 h. Besides, it took 345 nM to reach half-maximal inhibition in series [4] (IC50).
With `CC(=O)O[C@H]1CC[C@@]2(C)C(=CC[C@@H]3[C@@H]2CC[C@]2(C)C(c4cccnc4)=CC[C@@H]32)C1` [ABIRATERONE ACETATE], the “relative plasma testosterone level” value in [5] was found to be 476%. Further, the Activity was 43.5% in [8]; 92.5% in series [12]; 44% in series [17]; 43.3% in series [18]; 35.6% in series [19]. This compound also yielded a CL in series [20] of 187 mL/min/kg.

These data come from ChEMBL document CHEMBL1156610, “Synthesis, biological evaluation, and molecular modeling studies of methylene imidazole substituted biaryls as inhibitors of human 17alpha-hydroxylase-17,20-lyase (CYP17)--part II: Core rigidification and influence of substituents at the methylene bridge” (Bioorg Med Chem, 2008).
